SUMO1 PPI mod: modulators of SUMO1 protein-protein interactions, primary screen, biochemical, uHTS; SUMO1 binding to a labelled peptide, TR-FRET, 1 h; inhibition, % at 20 µM; hit rate 0.33% among 360,000; AID 602429, 2012; Small ubiquitin-related modifier 1 (Homo sapiens), P63165; in the data active = inhibition above about 37%
Target sequence (P63165 whole entry, looked up): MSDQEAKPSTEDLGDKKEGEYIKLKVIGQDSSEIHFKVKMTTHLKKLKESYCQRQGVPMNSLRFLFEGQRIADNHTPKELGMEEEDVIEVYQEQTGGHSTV
STEP block: STEP phosphatase inhibitors, primary screen, biochemical, fluorescence intensity, uHTS | recombinant STEP, OMFP fluorogenic substrate | inhibition, % at 20 µM | hit rate 0.25% among 360,000 | AID 588621, 2011;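 active = inhibition at 20 µM, scaled per plate between control wells, above about 37%, limit read from the data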
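System: isolated STEP enzyme; schedule: 20 min enzyme reaction at room temperature, protected from light; medium: Bis-Tris buffer pH 6.0, 2.5 mM DTT, 0.005% Tween 20; signal: fluorescence, 480/540 nm; dosing: single compound dose of 20 µM, 1% DMSO final; also added: OMFP substrate, 25 µM final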
NadD inh: inhibitors of S. aureus NadD, primary screen, biochemical, colorimetric, uHTS; Nicotinate-nucleotide adenylyltransferase NadD (Staphylococcus aureus N315); purified NadD enzyme, colorimetric absorbance read-out; inhibition, % at 20 µM; hit rate 0.78% among 360,000; in the data active = inhibition above about 26%
DNMT1 block: human DNMT1 methyltransferase inhibitors, primary screen, biochemical, molecular beacon, fluorescence, HinP1I cleavage, uHTS; inhibition (reported as % activation of signal), % at 10 µM; hit rate 0.83% among 360,000; AID 588458, 2011; in the data active = inhibition above about 50%
Scp1 inh: Scp-1 phosphatase inhibitors, primary screen, biochemical, colorimetric, uHTS; Carboxy-terminal domain RNA polymerase II polypeptide A small phosphatase 1 (Homo …; Recombinant Scp1, phosphopeptide, malachite green phosphate absorbance; inhibition, % at 20 µM; hit rate 0.88% among 340,000;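 active = inhibition above about 50% at 20 µM, limit read from the data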
Target sequence (Q9GZU7 76-261 limits assumed): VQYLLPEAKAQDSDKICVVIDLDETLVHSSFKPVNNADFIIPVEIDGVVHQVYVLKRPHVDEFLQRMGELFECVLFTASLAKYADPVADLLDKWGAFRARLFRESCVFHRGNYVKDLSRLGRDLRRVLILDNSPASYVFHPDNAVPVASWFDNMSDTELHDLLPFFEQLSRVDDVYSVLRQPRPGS
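Incubation: 45 min enzyme reaction at room temperature / System: truncated SCP-1 phosphatase (76-261aa) / Reagent: Phospho 17-mer peptide substrate / Buffer or medium: Acidic Tris acetate buffer with magnesium and detergent / Signal: absorbance at 630 nm / Doses: one concentration, 20 µM, with 1.0% DMSO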
LMPTP inh: LMPTP phosphatase inhibitors, primary screen, biochemical, fluorescence intensity, uHTS. Low molecular weight phosphotyrosine protein phosphatase (Homo sapiens), P24666. inhibition, % at 20 µM. hit rate 0.22% among 360,000. recombinant LMPTP-A, OMFP fluorogenic substrate. AID 651560, 2012;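 active = compounds that cut the enzyme signal by at least half of the control window in the single-dose screen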
Target sequence (P24666 whole entry, looked up): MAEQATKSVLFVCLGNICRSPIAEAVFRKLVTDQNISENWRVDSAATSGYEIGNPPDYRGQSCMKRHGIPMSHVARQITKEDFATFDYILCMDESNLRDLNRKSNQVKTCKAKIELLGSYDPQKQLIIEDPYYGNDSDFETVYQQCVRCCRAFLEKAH
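test system = LMPTP-A | amount = 0.625 nM LMPTP-A final | reagent = fluorogenic phosphatase substrate OMFP at 400 µM final | incubation = 50 min at room temperature | benchmarks = no-enzyme low control, uninhibited high control | medium = Bis-Tris pH 6.0, DTT, detergent | signal = fluorescence intensity of OMFP turnover product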
Of the large screens only hits and unclear results are named; the others gave an inactive call. In the library only some 2.3% were active in any assay of this set; here they are far more common.

O=C(O)c1ccccc1NC(=S)NC(=O)c1sc2ccccc2c1Cl	none
Cc1cc(NS(=O)(=O)c2ccc(NC(=O)c3cc4cc(Br)ccc4oc3=O)cc2)no1	none
Cc1ccc(S(=O)(=O)N(C(=O)c2ccncc2)c2ccc(OC(=O)c3ccncc3)c3ccccc23)c(C)c1	Scp1 inh 60
Cc1cc(-n2c(C)cc(C(=O)CSc3nncn3C(C)C)c2C)no1	none
NS(=O)(=O)c1cc(C(=O)NC2CCSc3ccccc32)ccc1Cl (centres undefined)	SUMO1 PPI mod 120.7, STEP block 99.6, DNMT1 block 84.3, Scp1 inh 94.2, LMPTP inh 71.5
CC(C)(C)CC(=O)Nc1ccc(S(=O)(=O)NC2=NCCCCC2)cc1	none
c1ccc(-c2noc(CN3CCN(c4ccccc4)CC3)n2)cc1	none
CCc1nc2c(OCC(=O)C(C)(C)C)cccn2c1N(C=O)CC(=O)N(C)C	none (no result: Scp1 inh)
CC1=NOC(=O)/C1=C\c1ccc(-c2ccc(Cl)cc2Cl)o1	SUMO1 PPI mod 53.3, DNMT1 block 91.3
O=C(c1ccc(NC(=S)NCc2ccco2)cc1)N1CCOCC1	none
COc1ccc(Cl)cc1Nc1nc(-c2sc(NC(=O)CC(C)C)nc2C)cs1	SUMO1 PPI mod 54.9
Cc1ccc(S(=O)(=O)c2c(N)n(Cc3ccco3)c3nc4ccccc4nc23)cc1C	NadD inh 47.1
CCCCCCCCCCCCCCCC[n+]1cccc2ccccc21	SUMO1 PPI mod 82.8, NadD inh 53.4, Scp1 inh 75.2
CC(=O)Nc1ccc(CNc2nc(NCc3cccs3)nc3ccsc23)cc1	LMPTP inh 61 (no result: Scp1 inh)
Cc1cccc(NC(=O)CN2C(=O)N/C(=C/c3cc(C)n(C(C)C)c3C)C2=O)c1	NadD inh 34.1
CN(C)C=Nc1ncc2c3ccccc3n(CCN(C)C)c2c1C#N	none
CN(C)CCNC(=O)c1cccc2[nH]c(-c3ccncc3)nc12	none
COc1cccc(/C=C2/SC(=S)N(CC(=O)NNC(=O)c3ccccc3OC)C2=O)c1	NadD inh 39.3
CCn1nc(C)c(CNC(=O)C2CCC(=O)N(CCc3ccc(Cl)cc3)C2)c1C (centres undefined)	none
CSc1ccc(C(=S)N2CCCC2)cc1	none
Cc1ccc(-c2nn(-c3ccccc3)cc2C2CC(c3cccs3)=NN2C(=O)CCCC(=O)O)cc1 (centres undefined)	Scp1 inh 89.1
CCC(C)Sc1cccc(-c2nc3ccc(Cl)cn3c2NCc2ccccc2)c1 (centres undefined)	NadD inh 31
CCCN1C(=O)c2[nH]nc(-c3cc(Cl)c(C)cc3O)c2C1c1ccc(O)c(OC)c1 (centres undefined)	none
CN1CCN(C(=O)c2ccc(S(=O)(=O)c3ccc(Br)cc3)cc2)CC1	none
CCCCCCOC(=O)c1ccc(N)cc1	none
COc1ccc(C(=O)NCCN(C)C)c2nc3ccccc3cc12	DNMT1 block 56
O=S(=O)(O)c1cc(O)c(N=Nc2ccc(O)cc2O)c2ccccc12	SUMO1 PPI mod 43.7, DNMT1 block 55.0, Scp1 inh 61.0
O=C(CCN1C(=O)/C(=C\C=C\c2ccccc2)SC1=S)Nc1ccc(C(=O)O)cc1	STEP block 86.7, Scp1 inh 87.9, LMPTP inh 82.9
O=C(C1CC(=O)N(c2ccccc2)C1)N1CCCCCC1 (centres undefined)	none
CC(Sc1nnc2ccccn12)C(=O)Nc1ccc2c(c1)OCCO2 (centres undefined)	SUMO1 PPI mod 104
CCC1CCc2c(sc(N)c2C(N)=O)C1 (centres undefined)	SUMO1 PPI mod 47
O=C(CC(c1cccs1)S(=O)(=O)c1ccccc1)c1ccc(F)cc1 (centres undefined)	none
COc1cc(/C=N/NC(=O)c2cc(O)cc(O)c2)ccc1OC(=O)c1ccccc1	STEP block 67, DNMT1 block 77, Scp1 inh 62
COc1cccc(/C=C2/SC(=S)N(CC(=O)Nc3nnc(C)s3)C2=O)c1	NadD inh 39.4
COc1ccc(-n2c(SCC(=O)Nc3cc(C(=O)O)ccc3C)nc3ccccc3c2=O)cc1Cl	none
C=CCn1c(SCC(=O)c2ccc(O)c(O)c2)nnc1-c1cccnc1	Scp1 inh 72
COc1cc(NC(=O)c2ccc(CNc3c(N4CCOCC4)c(=O)c3=O)cc2)cc(OC)c1	SUMO1 PPI mod 43
CC(C)N(C(=O)[C@H]1C[C@H](CC(=O)NCCC2=CCCCC2)C(=O)N2CCc3c([nH]c4cc(-c5ccco5)ccc34)[C@]12C)C(C)C	none
CC1CCN(Cc2nc(-c3ccccc3)no2)CC1	SUMO1 PPI mod 50
O=C(NN1C(=O)/C(=C/C=C/c2ccccc2)SC1=S)c1ccncc1	SUMO1 PPI mod 53.3, NadD inh 34.5
O=C1C=C(N2CCCCC2)c2ccccc2C1=O	SUMO1 PPI mod 66.0, DNMT1 block 88.8
O=C(CCC(=O)N1CCN(c2ccccc2F)CC1)c1ccc(Cl)s1	none
COc1ccc(/C=C/C(=O)O)cc1S(=O)(=O)N1CCCC1	none
O=C(Nc1nc(-c2ccco2)c(-c2ccco2)s1)C1CCC1	none
COCCN(C(=S)Nc1c(C)cccc1C)C(C)c1cccnc1 (centres undefined)	none
O=C(O)c1c[nH]c2ccc(S(=O)(=O)N3CCN(c4ccc(F)cc4)CC3)cc2c1=O	STEP block 75.8, LMPTP inh 58.8
CN(C(=O)c1ccc(NC(=O)Cc2ccc(NC(=O)C3CCCN(S(=O)(=O)c4cccc([N+](=O)[O-])c4)C3)cc2)cc1)C1CCCC1 (centres undefined)	none
COc1ccc(-c2cc(C(=O)NCc3cn(C)nc3C)c3ccccc3n2)cc1OC	none
Cc1ccc(NC2c3ncccc3C(=O)N2Cc2ccc(F)cc2)cc1 (centres undefined)	none
COCCNC(=O)C1(C)CCCN(C(=O)c2ccc(N(C)C)cc2)C1 (centres undefined)	none (no result: Scp1 inh)
O=C1CCC(=O)N1c1ccc(-c2nc3sc4c(c3c(=O)o2)CCC4)cc1	none
Cc1ccc(-n2c(C)cc(-c3csc(N)n3)c2C)cc1	NadD inh 30.4
CC(C)CC(=O)c1c[nH]c(C(=O)NCCCN2CCOCC2)c1	SUMO1 PPI mod 45.4
O=C(CN1C(=O)/C(=C/c2ccccc2F)SC1=S)NC1C=CS(=O)(=O)C1 (centres undefined)	DNMT1 block 54

Screening data as filed in PubChem.
